Screening results as filed in PubChem.
Shown are actives, neighbours in structure and some others; about 4.3% of the full set was active somewhere.
GalR3 antagonist – antagonists of human GalR3. HEK293 GalR3-CNG cAMP membrane potential fluorescence; galR3 body fused to GalR1 C-terminus. inhibition, % at 3 µM. O60755. AID 651719. actives 0.44% (n = 360,000);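 active means inhibition above the screen-wide average plus 3 SD, cut at about 13% in these data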;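 further: forskolin and galanin both at EC90 stimulate the cells; cAMP rise reported by CNG channel membrane potential dye signal; 0% = forskolin plus galanin with DMSO and 100% = forskolin alone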
Target sequence (O60755 1-299 limits assumed): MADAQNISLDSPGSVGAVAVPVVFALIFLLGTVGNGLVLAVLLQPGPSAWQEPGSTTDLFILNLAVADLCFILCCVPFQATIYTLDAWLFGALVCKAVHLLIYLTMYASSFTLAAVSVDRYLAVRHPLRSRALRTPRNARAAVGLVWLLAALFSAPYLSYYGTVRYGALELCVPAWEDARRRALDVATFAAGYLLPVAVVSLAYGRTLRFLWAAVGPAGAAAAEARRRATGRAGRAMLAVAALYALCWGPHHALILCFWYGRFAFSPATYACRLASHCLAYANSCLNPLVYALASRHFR
OX1R antag-1 – blocks the human orexin 1 receptor. O43613. OX1R-expressing cells, FRET antagonist read-out. inhibition, % at 6.6 µM. actives 1.8% (n = 330,000). AID 485270; in the data active means inhibition mostly above about 38%, no sharp cut-off; inactive means mostly below about 40%;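 further: 0% = agonist challenge alone and 100% = reference antagonist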
CHO parental Ca – counter-screen for OX1R antagonists: effect in parental CHO cells. parental CHO-K1, ATP-induced calcium, Fluo-8 fluorescence. inhibition, % at 5.6 µM. actives 0.63% (n = 330,000). AID 463079;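 active means inhibition above that plate's mean sample inhibition plus 3 SD, cut at about 26% in these data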;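 further: 0% = ATP-challenged DMSO wells and 100% = DMSO wells without ATP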
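test system = CHO parental line | reagent = ATP stimulus | measured by = intracellular calcium via Fluo-8 no-wash fluorescent dye | control set = ATP and no-ATP DMSO wells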
OX1R antag-2 – blocks the human orexin 1 receptor. O43613. actives 0.43% (n = 330,000). inhibition, % at 5 µM. CHO/OX1R cells, Fluo-8 calcium fluorescence, orexin A;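 active means inhibition above its plate's threshold, mean inhibition of all tested compounds on the plate plus 3 SD, cut at about 37% in these data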;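 further: 0% = orexin A challenge wells and 100% = SB-334867-A antagonist wells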
TAAR1 antag – antagonists of human TAAR1; CHO RD-HGA16 TAAR1, Fluo-8 calcium fluorescence, antagonist; inhibition, % at 3 µM; actives 1.5% (n = 360,000);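 active means inhibition above a per-plate cutoff, the mean inhibition of test compounds on that plate plus 3 SD, cut at about 49% in these data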;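 further: 0% = DMSO plus EC80 beta-PEA response and 100% = DMSO alone without agonist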
Target sequence (Q96RJ0 whole entry, looked up): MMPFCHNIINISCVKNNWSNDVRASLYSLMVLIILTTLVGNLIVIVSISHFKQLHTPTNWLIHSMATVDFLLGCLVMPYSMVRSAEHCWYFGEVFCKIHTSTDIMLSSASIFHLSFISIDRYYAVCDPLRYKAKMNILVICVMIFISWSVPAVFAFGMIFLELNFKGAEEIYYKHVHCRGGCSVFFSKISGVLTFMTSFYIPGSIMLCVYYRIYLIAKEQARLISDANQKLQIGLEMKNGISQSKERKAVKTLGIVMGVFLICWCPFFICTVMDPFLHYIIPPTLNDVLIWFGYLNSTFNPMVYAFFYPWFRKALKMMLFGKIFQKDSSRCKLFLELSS
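Material: CHO RD-HGA16 cells bearing hTAAR1; compound dosing: one-point dosing, 3 µM nominal final; schedule: dye loading 75 min at 37 °C, then 30 min room temperature; measured by: calcium fluorescence with Fluo-8; control set: vehicle and agonist controls; replication: n of 1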
TAAR1 agonist – human TAAR1 agonism; Q96RJ0; CHO RD-HGA16 TAAR1, Fluo-8 calcium fluorescence; vehicle wells 0%, saturating PEA agonist 100%; activation, % at 3 µM; actives 0.99% (n = 360,000); AID 624467;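 active means activation above the mean activation of all test compounds in the run plus 3 SD, cut at about 38% in these data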
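Signal – calcium-sensitive Fluo-8 signal, excitation 470-495, emission 515-575 nm · System – RD-HGA16 (CHO) cells co-expressing Gα16 and hTAAR1 · Incubation – 17-24 h seeding, 75 min 37 °C dye, 30 min RT · Compound dosing – 3 µM single concentration · Repeats – no replicates (n 1)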
GalR3 antag conf – GalR3 (human) antagonism, confirmation. actives 59% (n = 1,600). AID 652245. inhibition, % at 3 µM. shares compounds with GalR3 antagonist. HEK293 GalR3 CNG cAMP biosensor, membrane potential fluorescence; galR3 fused to GalR1 carboxy tail; challenged with forskolin and galanin at EC90;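 active means inhibition above the primary screen's cutoff, the mean inhibition of all screened compounds plus 3 SD, cut at about 13% in these data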;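 further: 0% = forskolin plus galanin and 100% = forskolin alone with DMSO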
CNG parental – counter-screen for GalR3 antagonists: nonspecific agonists in parental HEK-CNG cells | shares compounds with GalR3 antagonist | HEK293-CNG parental cells, cAMP membrane potential fluorescence; normalised: DMSO wells 0%, forskolin wells 100% | activation, % at 3 µM | actives 10% (n = 1,600); in the data active means activation above about 1.3%
Starred values were filed as active, the others as inactive; . = no result shown.

SMILES | GalR3 antagonist | OX1R antag-1 | CHO parental Ca | OX1R antag-2 | TAAR1 antag | TAAR1 agonist | GalR3 antag conf | CNG parental
CCCCCCCCN1C(=O)[C@@H](CC(=O)NCCCOC)C[C@@]2(C(=O)OC)C1=C[C@H](C1CCCC1)O[C@@H]2C | -2 | . | . | . | -19 | -2 | . | .
COc1ccc(C(CNC(=O)C(=O)NC2CCCCC2)N2CCN(C)CC2)cc1 (configuration not stated) | -2 | 12 | -13 | -16 | -16 | 2 | . | .
CC(C)(C)[C@H]1COC(=O)[C@@H](Cc2ccc(F)cc2)C/C=C\C[C@@H](CC(=O)N[C@H](CO)Cc2ccccc2)C(=O)N1 | -8 | 8 | -28 | -31 | 27 | 29 | . | .
O=C(NNC(=O)c1ccccc1O)c1ccc(Cl)c(S(=O)(=O)N2CCc3ccccc32)c1 | 29* | 62* | 57* | 40* | 44 | 7 | 60* | -2
COc1cc(C(=O)NCCc2cc3c(OC)ccc(OC)c3[nH]c2=O)cc(OC)c1OC | 14* | 9 | -2 | -18 | -2 | 5 | 15* | 0
Cc1ccc(S(=O)(=O)N2CCN(CC(=O)Nc3ccc(N4CCOCC4)cc3)CC2)cc1C | 2 | 4 | -12 | -6 | 15 | 1 | . | .
CC(=O)N1c2ccc(S(=O)(=O)NCC3CCC(C(=O)Nc4cccc(C)n4)CC3)cc2CC1C (configuration not stated) | 24* | 8 | -8 | -20 | -6 | 7 | 11 | 0
Cc1ccc(NC(=O)c2ccc(OC(=O)c3ccco3)cc2)cc1 | -5 | 1 | -3 | -11 | -3 | 4 | . | .
O=C1COc2ccc(C(=O)COC(=O)c3cc(S(=O)(=O)N4CCOCC4)ccc3F)cc2N1 | 55* | 11 | -1 | -24 | 35 | 10 | 34* | 0
O=C(CSC1=Nc2ccccc2C2CC=NN12)Nc1ccc2c(c1)OCO2 (configuration not stated) | 20* | . | . | . | -7 | 1 | 10 | 0
CC(=O)C[C@@H](O)CC(=O)[C@@H]1OC(=O)[C@@H](C)C/C=C\Cc2ccccc21 | -1 | 12 | -20 | -13 | 6 | 3 | . | .
CCc1nnc(NS(=O)(=O)c2ccccc2)s1 | -1 | 6 | 0 | -5 | 12 | 0 | . | .
CCOCCCNC(=O)c1cc(-c2ccc(Br)s2)nc2ccccc12 | -12 | -2 | -21 | -29 | 2 | 0 | . | .
O=C(Cc1c(Cl)cccc1Cl)Nc1ccncc1Cl | -4 | 16 | -6 | -12 | -40 | 4 | . | .
Cc1ccc(Cl)cc1NC(=O)CN1C(=O)COc2ccc(S(=O)(=O)N3CCOCC3)cc21 | -7 | 4 | -22 | -23 | -6 | 0 | . | .
O=C(Cc1ccsc1)N1CCc2c([nH]c3ccccc23)C1c1ccccn1 (configuration not stated) | 16* | 20 | -18 | -27 | -4 | 4 | -1 | 0
C=C(C)[C@@H]1CC=C(CN2CCC(N3CCC(C(=O)N4CCCC4)CC3)CC2)CC1 | 20* | 3 | -7 | -25 | -20 | 1 | 3 | 4.4*
NNC(=O)CNC(c1ccccc1)c1cc(Br)ccc1NC(=O)c1ccc(Br)cc1 (configuration not stated) | 3 | -3 | -22 | -16 | 6 | 7 | . | .
COc1ccc(C(=O)c2ccc3oc(-c4ccc(OC)cc4)c(-c4ccc(O)cc4)c3c2)cc1 | 13* | 6 | 11 | 26 | 3 | 2 | 5 | -1
Nc1nc(N)nc(-c2ccccc2O)n1 | -4 | 30 | -14 | -7 | -13 | 2 | . | .
C[N+](C)(C)C/C=C1/COCO1 | 20* | -6 | -10 | -4 | -20 | 13 | 13* | 0
CN(Cc1ccccc1)C(=O)c1cccc(NC(=O)Cc2ccc(NC(=O)C3CCCN(C(=O)c4ccccc4)C3)cc2)c1 (configuration not stated) | -4 | . | . | . | -7 | 3 | . | .
Cc1ccc(S(=O)(=O)N2CCN(C(=O)COC(=O)c3ccc(O)cc3)CC2)c(C)c1 | -5 | 7 | -17 | -22 | -5 | 2 | . | .
N#CC(C#N)=C(Nc1ccc(F)cc1)SCc1cccc(F)c1 | 91* | 71* | 23 | 9 | 6 | 6 | 35* | 0
Cc1nc2c3ccccc3nc(NNC(=O)CCC(=O)NCCC(C)C)n2n1 | -1 | 14 | -7 | -5 | -14 | -1 | . | .
SMILES | GalR3 antagonist | OX1R antag-1 | CHO parental Ca | OX1R antag-2 | TAAR1 antag | TAAR1 agonist | GalR3 antag conf | CNG parental
COc1ccc2c3c(cccc13)C(=O)CC2 | -8 | . | . | . | 3 | 29 | . | .
COc1ccc(NC(=O)COc2coc(CN3CCN(c4ccccc4)CC3)cc2=O)cc1 | -3 | 5 | -14 | -23 | -26 | 8 | . | .
COc1ccc(-c2cc([C@H]3[C@@H]4C=CCC[C@@]4(C)C(=O)N3Cc3ccccc3)ccc2F)cc1OC | 20* | 25 | -35 | -59 | 17 | 2 | 12 | 1
C[C@@H]1CN([C@H](C)CO)C(=O)CCCn2nncc2CO[C@H]1CN(C)Cc1ccc(Oc2ccccc2)cc1 | -5 | . | . | . | -18 | 0 | . | .
Cc1ccc(S(=O)(=O)N2C[C@H]3N(C(=O)OC(C)C)N(C(=O)OC(C)C)C[C@H](OC(=O)NCc4ccco4)[C@@]3(O)C2)cc1 | -4 | . | . | . | -1 | 6 | . | .
CCOC(=O)C1CCN(C(=O)c2ccc(OCC(=O)Nc3cccc(C(F)(F)F)c3)c(OC)c2)CC1 | 92* | 14 | 45* | 45* | 15 | 7 | 107* | 0
CCC1=Nc2cc(C(=O)NCC3CCCO3)ccc2Sc2ccc(Br)cc21 (configuration not stated) | -3 | 19 | -34 | -21 | -52 | -1 | . | .
CCOC(=O)c1[nH]c2ccc(OC)cc2c1NS(=O)(=O)c1ccc(Cl)s1 | 103* | 26 | 0 | -12 | 3 | 1 | 92* | 0
CCOCCCNC(=S)N1CCN(c2nc(-c3ccc(F)cc3)cs2)CC1 | 37* | 6 | 14 | 9 | 48 | 3 | 88* | -1
COCCCn1c(=N)c(C(=O)NCc2ccc3c(c2)OCO3)cc2c(=O)n3cccc(C)c3nc21 | -1 | . | . | . | -14 | 1 | . | .
O=C(C1CCCO1)N1CCN(C(=S)Nc2ccc(F)c(Cl)c2)CC1 (configuration not stated) | -3 | 20 | -4 | -5 | -5 | 0 | . | .
COc1ccc(C(=O)C2CCCN(C(=O)c3ccoc3C)C2)cc1F (configuration not stated) | 13* | 17 | -11 | -22 | -28 | 2 | 8 | 0
Nc1nnc(SCC(=O)NCCOc2ccccc2)s1 | 18* | 24 | -11 | 0 | -7 | 1 | 4 | 0
COc1ccc(NS(=O)(=O)c2ccc3oc(SC(C)C(N)=O)nc3c2)cc1 (configuration not stated) | 24* | 22 | 26 | 0 | 14 | 7 | 0 | 0
